Each block holds one compound with its values, some of them ahead of it. The source made the active and inactive calls. The rule behind the calls is not given here.
Tests used:
RAW264.7 [1] = assay: Inhibition of LPS-induced NO production in mouse RAW264.7 cells at 20 uM after 20 hrs by Griess method; type: functional; conditions: RAW264.7, 20 h
Outline: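 Same nitrite read-out in RAW 264.7 cells: 1% FBS medium, LPS 1 μg/mL with compound at 20 μM for 20 h. Griess reagent, 570 nm, nitrite standard curve. Percent inhibition relative to LPS-only control, n = 3.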

RAW264.7 [2] = assay: Inhibition of LPS-induced NO production in mouse RAW264.7 cells at 100 uM after 20 hrs by Griess method; type: functional; conditions: RAW264.7, 20 h
RAW264.7 [3] = assay: Inhibition of LPS-induced NO production in mouse RAW264.7 cells after 20 hrs by Griess method; type: functional, cell-based; conditions: RAW264.7, 20 h
Outline: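 RAW 264.7 cells in 10% FBS-DMEM plated at 1 × 10⁵ cells/mL for 24 h, then switched to 1% FBS medium. Incubated 20 h with LPS (1 μg/mL) ± compounds. Nitrite in supernatant measured with Griess reagent, 10 min at room temperature, absorbance 570 nm, sodium nitrite standard curve. IC50 taken from dose–response curve; mean ± SD of three experiments.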

RAW264.7 [4] = assay: Inhibition of LPS-induced iNOS protein expression in mouse RAW264.7 cells at 20 uM after 20 hrs by Western blot analysis; type: functional, cell-based
Outline: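 RAW 264.7 cells at 8 × 10⁵ per 60 mm dish treated 20 h with LPS (1 μg/mL) and compound (5, 20 μM). Cells washed and lysed; 20 μg lysate protein run on 8% SDS-PAGE, transferred to PVDF. Probed with anti-iNOS and anti-β-actin (internal control); ECL detection. Representative of three independent experiments.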

RAW264.7 [5] = assay: Inhibition of LPS-induced iNOS mRNA expression in mouse RAW264.7 cells at 20 uM after 6 hrs by RT-PCR analysis; type: functional, cell-based
Outline: (§1)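 RAW 264.7 cells at 8 × 10⁵ per 60 mm dish stimulated 6 h with LPS (1 μg/mL) plus compound at 5 or 20 μM. Total RNA extracted; iNOS mRNA measured by RT-PCR with β-actin as internal control. PCR run 25 cycles (94 °C 30 s, 55 °C 30 s, 72 °C 30 s); products run on 2% agarose gel. Representative of three independent experiments.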

[6] = biological target: Transcription factor p65 (Mus musculus) (UniProt Q04207); assay: Inhibition of NF-kB p65 nuclear translocation in LPS-stimulated mouse RAW264.7 cells at 5 uM treated 30 mins before LPS challenge measured after 15 mins by Western blot analysis
[7] = biological target: Transcription factor p65 (Mus musculus) (UniProt Q04207); assay: Inhibition of NF-kB p65 nuclear translocation in LPS-stimulated mouse RAW264.7 cells at 20 uM treated 30 mins before LPS challenge measured after 15 mins by Western blot analysis
RAW264.7 [8] = assay: Inhibition of LPS-induced iNOS mRNA expression in mouse RAW264.7 cells at 5 uM after 6 hrs by RT-PCR analysis; type: functional, cell-based; outline: as §1

Chain of Transcription factor p65 (Mus musculus) (Q04207 whole entry): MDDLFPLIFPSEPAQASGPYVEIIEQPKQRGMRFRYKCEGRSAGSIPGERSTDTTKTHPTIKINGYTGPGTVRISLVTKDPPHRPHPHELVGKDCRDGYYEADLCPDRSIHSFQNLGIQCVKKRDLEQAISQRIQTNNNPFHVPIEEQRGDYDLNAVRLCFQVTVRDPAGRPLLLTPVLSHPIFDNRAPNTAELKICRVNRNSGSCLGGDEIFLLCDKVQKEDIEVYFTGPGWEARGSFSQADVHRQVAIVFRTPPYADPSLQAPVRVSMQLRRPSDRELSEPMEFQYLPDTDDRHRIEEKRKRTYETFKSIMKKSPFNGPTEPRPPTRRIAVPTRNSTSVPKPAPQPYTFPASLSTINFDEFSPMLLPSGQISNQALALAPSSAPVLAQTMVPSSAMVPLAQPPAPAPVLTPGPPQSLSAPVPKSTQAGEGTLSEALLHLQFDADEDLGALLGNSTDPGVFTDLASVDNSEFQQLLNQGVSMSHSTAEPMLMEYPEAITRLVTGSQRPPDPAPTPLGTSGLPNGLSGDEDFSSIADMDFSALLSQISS

Compound: CCSC(=O)Nc1ccc(OCCn2c3ccccc3c3ccccc32)cc1
- inhibition at 20 µM (RAW264.7 [1]): 26%

Compound: O=C(Nc1ccc(OCCn2c3ccccc3c3ccccc32)cc1)Oc1ccc([N+](=O)[O-])cc1
- inhibition at 20 µM (RAW264.7 [1]): 22%

Compound: CC(C)OC(=S)Nc1ccc(OCCn2c3ccccc3c3ccccc32)cc1
- inhibition at 20 µM (RAW264.7 [1]): 20%

Compound: N=C(N)NN [PIMAGEDINE]
- inhibition at 100 µM (RAW264.7 [2]): 74%

Compound: COC(=O)CNC(=O)Oc1ccc(OCCn2c3ccccc3c3ccccc32)cc1
- inhibition at 20 µM (RAW264.7 [1]): 33%

Compound: CCOC(=O)CNC(=O)Oc1ccc(OCCn2c3ccccc3c3ccccc32)cc1
- inhibition at 20 µM (RAW264.7 [1]): 35%

Compound: CSC(=O)Nc1ccc(OCCn2c3ccccc3c3ccccc32)cc1
- inhibition at 20 µM (RAW264.7 [1]): 44%

Compound: CCNC(=S)Oc1ccc(OCCn2c3ccccc3c3ccccc32)cc1
- inhibition at 20 µM (RAW264.7 [1]): 10%

- IC50 (RAW264.7 [3]): 12 µM
- inhibition [6]: Active
- inhibition [7]: Active
Compound: COC(=S)Nc1ccc(OCCn2c3ccccc3c3ccccc32)cc1
- inhibition at 20 µM (RAW264.7 [1]): 60%
- inhibition (RAW264.7 [4]): Active
- inhibition (RAW264.7 [5]): Active

Compound: CCNC(=O)Oc1ccc(OCCn2c3ccccc3c3ccccc32)cc1
- inhibition at 20 µM (RAW264.7 [1]): 10%

- IC50 (RAW264.7 [3]): 6.5 µM
- inhibition [6]: Active
- inhibition [7]: Active
Compound: CCOC(=O)CNC(=S)Oc1ccc(OCCn2c3ccccc3c3ccccc32)cc1
- inhibition at 20 µM (RAW264.7 [1]): 73%
- inhibition (RAW264.7 [4]): Active
- inhibition (RAW264.7 [5]): Active
- inhibition (RAW264.7 [8]): Active

Compound: S=C(Nc1ccc(OCCn2c3ccccc3c3ccccc32)cc1)OCc1ccccc1
- inhibition at 20 µM (RAW264.7 [1]): 18%
